Results as given in ChEMBL document CHEMBL1137433, “Synthesis and antibacterial evaluation of ureides of Baylis-Hillman derivatives” (2006).
Values after ≈ are worked out from the molar mass of the structure shown.

What was measured:
Format in all cases: functional
Klebsiella pneumoniae = assay: Antibacterial activity against Klebsiella pneumoniae
Method in brief: (§1)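 Broth microdilution MIC in Mueller Hinton broth, 96-well plates. Strains from departmental collection, kept on nutrient agar slants at 37 °C, purity checked before testing. Starting inoculum 1–5 · 10³ cells/ml. Plates incubated 24 h at 37 °C in a moist chamber, then absorbance read at 492 nm. MIC taken as 90% growth inhibition relative to growth control.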

Escherichia coli = assay: Antibacterial activity against Escherichia coli; method in brief: as §1
Enterococcus faecalis = assay: Antibacterial activity against Streptococcus faecalis; method in brief: as §1
Staphylococcus aureus = assay: Antibacterial activity against Staphylococcus aureus; method in brief: as §1
Pseudomonas aeruginosa = assay: Antibacterial activity against Pseudomonas aeruginosa; method in brief: as §1

| MIC (Klebsiella pneumoniae) [µg/mL] | MIC (Escherichia coli) [µg/mL] | MIC (Enterococcus faecalis) [µg/mL] | MIC (Staphylococcus aureus) [µg/mL] | MIC (Pseudomonas aeruginosa) [µg/mL] | Molecule |
| --- | --- | --- | --- | --- | --- |
| 50 (≈ 119 µM) | 12.5 (≈ 29.8 µM) | 50 (≈ 119 µM) | 25 (≈ 59.5 µM) | 50 (≈ 119 µM) | N#CC(CN(Cc1ccccc1)C(=O)Nc1ccc(Cl)cc1)C(O)c1ccccc1 (centres undefined) |
| 50 (≈ 120 µM) | 25 (≈ 60.2 µM) | 25 (≈ 60.2 µM) | 25 (≈ 60.2 µM) | 50 (≈ 120 µM) | N=c1c(Cc2ccc(Cl)c(Cl)c2)c[nH]c(=O)n1-c1ccc(Cl)c(Cl)c1 |
| > 50 | > 50 | > 50 | > 50 | > 50 | N#C/C(=C/c1cccs1)CNC(=O)Nc1ccc(Cl)cc1Cl |
| > 50 | > 50 | > 50 | > 50 | > 50 | N#CC(CN(Cc1ccccc1)C(=O)Nc1ccc(Cl)c(Cl)c1)C(O)c1ccccc1 (centres undefined) |
| 3.12 (≈ 6.66 µM) | 3.12 (≈ 6.66 µM) | 6.25 (≈ 13.3 µM) | 3.12 (≈ 6.66 µM) | 50 (≈ 107 µM) | COC(c1ccccc1)C(C#N)CN(Cc1ccccc1)C(=O)Nc1ccc(Cl)c(Cl)c1 (centres undefined) |
| > 50 | > 50 | > 50 | > 50 | > 50 | N=c1c(Cc2ccccc2Cl)c[nH]c(=O)n1-c1ccc(Cl)cc1 |
| > 50 | 6.25 (≈ 15.1 µM) | > 50 | > 50 | > 50 | N#C/C(=C/c1ccc(Cl)c(Cl)c1)CNC(=O)Nc1ccc(Cl)cc1Cl |
| > 50 | > 50 | > 50 | > 50 | > 50 | N#CC(CNC(=O)Nc1ccc(Cl)cc1Cl)C(O)c1ccccc1 (centres undefined) |
| > 50 | > 50 | > 50 | > 50 | > 50 | N#C/C(=C/c1ccccc1Cl)CNC(=O)Nc1ccc(Cl)cc1Cl |
| 1.56 (≈ 3.76 µM) | 0.78 (≈ 1.88 µM) | 1.56 (≈ 3.76 µM) | 1.56 (≈ 3.76 µM) | 50 (≈ 120 µM) | N#C/C(=C/c1ccc(Cl)c(Cl)c1)CNC(=O)Nc1ccc(Cl)c(Cl)c1 |
| 50 (≈ 131 µM) | > 50 | > 50 | > 50 | > 50 | N=c1c(Cc2ccccc2Cl)c[nH]c(=O)n1-c1ccc(Cl)cc1Cl |
| 0.01 (≈ 0.0286 µM) |  | 0.02 (≈ 0.0572 µM) | 0.09 (≈ 0.258 µM) | 50 (≈ 143 µM) | CC1(C)S[C@@H]2[C@H](NC(=O)[C@H](N)c3ccccc3)C(=O)N2[C@H]1C(=O)O [AMPICILLIN] |
| > 50 | 50 (≈ 131 µM) | 50 (≈ 131 µM) | > 50 | > 50 | N=c1c(Cc2ccccc2Cl)c[nH]c(=O)n1-c1ccc(Cl)c(Cl)c1 |
| > 50 | > 50 | > 50 | > 50 | > 50 | N#C/C(=C/c1ccc(Cl)c(Cl)c1)CNC(=O)Nc1ccc(Cl)cc1 |
| 3.12 (≈ 6.66 µM) | 1.56 (≈ 3.33 µM) | 3.12 (≈ 6.66 µM) | 1.56 (≈ 3.33 µM) | 50 (≈ 107 µM) | COC(c1ccccc1)C1CN(Cc2ccccc2)C(=O)N(c2ccc(Cl)c(Cl)c2)C1=N (centres undefined) |
| > 50 | > 50 | > 50 | > 50 | > 50 | Cc1ccc(NC(=O)NC/C(C#N)=C\c2ccccc2Cl)cc1Cl |
| 50 (≈ 194 µM) | 25 (≈ 96.9 µM) | 50 (≈ 194 µM) | 50 (≈ 194 µM) | 50 (≈ 194 µM) | N=C1CCNC(=O)N1c1ccc(Cl)cc1Cl |
| > 50 | > 50 | > 50 | > 50 | > 50 | N#C/C(=C/c1ccccc1Cl)CNC(=S)Nc1ccccc1 |
| 50 (≈ 170 µM) | 50 (≈ 170 µM) | 50 (≈ 170 µM) | 50 (≈ 170 µM) | 50 (≈ 170 µM) | N#C/C(=C/c1ccccc1)CNC(=S)Nc1ccccc1 |

| MIC (Klebsiella pneumoniae) [µg/mL] | MIC (Escherichia coli) [µg/mL] | MIC (Enterococcus faecalis) [µg/mL] | MIC (Staphylococcus aureus) [µg/mL] | MIC (Pseudomonas aeruginosa) [µg/mL] | Molecule |
| --- | --- | --- | --- | --- | --- |
| > 50 | > 50 | > 50 | > 50 | > 50 | Nc1c(Cc2ccccc2)cnc(=S)n1-c1ccccc1 |
| > 50 | > 50 | > 50 | > 50 | > 50 | N=c1c(Cc2ccc(Cl)c(Cl)c2)c[nH]c(=O)n1-c1ccc(Cl)cc1 |
| > 50 | > 50 | > 50 | > 50 | > 50 | N#C/C(=C/c1ccccc1)CNC(=O)Nc1ccc(Cl)c(Cl)c1 |
| 3.12 (≈ 7.52 µM) | 3.12 (≈ 7.52 µM) | 3.12 (≈ 7.52 µM) | 3.12 (≈ 7.52 µM) | 25 (≈ 60.2 µM) | N=c1c(Cc2ccc(Cl)c(Cl)c2)c[nH]c(=O)n1-c1ccc(Cl)cc1Cl |
| > 50 | > 50 | > 50 | > 50 | > 50 | N#C/C(=C/c1cccs1)CNC(=O)Nc1ccc(Cl)cc1 |
| 50 (≈ 144 µM) | 50 (≈ 144 µM) | 50 (≈ 144 µM) | 50 (≈ 144 µM) | 50 (≈ 144 µM) | N=c1c(Cc2ccccc2)c[nH]c(=O)n1-c1ccc(Cl)c(Cl)c1 |
| > 50 | > 50 | > 50 | > 50 | > 50 | N=c1c(Cc2cccs2)c[nH]c(=O)n1-c1ccc(Cl)cc1 |
| > 50 | 50 (≈ 144 µM) | > 50 | > 50 | > 50 | N#C/C(=C/c1ccccc1)CNC(=O)Nc1ccc(Cl)cc1Cl |
| > 50 | > 50 | > 50 | > 50 | > 50 | Cc1ccc(NC(=O)NC/C(C#N)=C\c2ccc(Cl)c(Cl)c2)cc1Cl |
| > 50 | 50 (≈ 142 µM) | > 50 | > 50 | > 50 | N=c1c(Cc2cccs2)c[nH]c(=O)n1-c1ccc(Cl)cc1Cl |
| > 50 | > 50 | 25 (≈ 76.3 µM) | > 50 | > 50 | Nc1c(Cc2ccccc2Cl)cnc(=S)n1-c1ccccc1 |
| 3.12 (≈ 8.61 µM) | 1.56 (≈ 4.31 µM) | 3.12 (≈ 8.61 µM) | 1.56 (≈ 4.31 µM) | 25 (≈ 69 µM) | N#C/C(=C/c1ccc(Cl)c(Cl)c1)CNC(=S)Nc1ccccc1 |
| 50 (≈ 127 µM) | > 50 | 50 (≈ 127 µM) | > 50 | > 50 | Cc1ccc(-n2c(=O)[nH]cc(Cc3ccc(Cl)c(Cl)c3)c2=N)cc1Cl |
| > 50 | > 50 | > 50 | > 50 | > 50 | N#C/C(=C/c1ccccc1Cl)CNC(=O)Nc1ccc(Cl)cc1 |
| 50 (≈ 138 µM) | > 50 | 25 (≈ 69 µM) | > 50 | > 50 | Nc1c(Cc2ccc(Cl)c(Cl)c2)cnc(=S)n1-c1ccccc1 |
| 50 (≈ 144 µM) | 50 (≈ 144 µM) | 25 (≈ 72.2 µM) | 50 (≈ 144 µM) | 50 (≈ 144 µM) | N=c1c(Cc2ccccc2)c[nH]c(=O)n1-c1ccc(Cl)cc1Cl |
| > 50 | 50 (≈ 139 µM) | 50 (≈ 139 µM) | 50 (≈ 139 µM) | 50 (≈ 139 µM) | Cc1ccc(-n2c(=O)[nH]cc(Cc3ccccc3Cl)c2=N)cc1Cl |
| > 50 | 1.56 (≈ 4.1 µM) | > 50 | > 50 | > 50 | N#C/C(=C/c1ccccc1Cl)CNC(=O)Nc1ccc(Cl)c(Cl)c1 |
| > 50 | > 50 | > 50 | > 50 | > 50 | CCOc1ccc(NC(=O)N(Cc2ccccc2)CC(C#N)C(O)c2ccccc2Cl)cc1 (centres undefined) |

| Molecule | MIC (Klebsiella pneumoniae) [µg/mL] | MIC (Escherichia coli) [µg/mL] | MIC (Enterococcus faecalis) [µg/mL] | MIC (Staphylococcus aureus) [µg/mL] | MIC (Pseudomonas aeruginosa) [µg/mL] |
| --- | --- | --- | --- | --- | --- |
| CCn1cc(C(=O)O)c(=O)c2cc(F)c(N3CCNCC3)cc21 [NORFLOXACIN] | 0.36 (≈ 1.13 µM) | 0.36 (≈ 1.13 µM) | 0.78 (≈ 2.44 µM) | 0.3 (≈ 0.939 µM) | 0.78 (≈ 2.44 µM) |
| GENTAMICIN SULFATE | 0.78 | 0.02 | 0.78 | 6.25 | 25 |
